Results as given in ChEMBL document CHEMBL5532647, “Design, synthesis, ADME and biological evaluation of benzylpiperidine and benzylpiperazine derivatives as novel reversible monoacylglycerol lipase (MAGL) inhibitors” (Eur J Med Chem, 2024).
Active and inactive are the calls of the source. The calls are words filed in the database; no cut-off is given here.

How the values were obtained:
[1] = target: T1, Monoglyceride lipase (Homo sapiens) (UniProt Q99685); experiment: Reversible inhibition of human recombinant MAGL using 4-nitrophenylacetate as substrate at 320 nM incubated for 15 mins by microplate reader analysis
T1 sequence (whole entry): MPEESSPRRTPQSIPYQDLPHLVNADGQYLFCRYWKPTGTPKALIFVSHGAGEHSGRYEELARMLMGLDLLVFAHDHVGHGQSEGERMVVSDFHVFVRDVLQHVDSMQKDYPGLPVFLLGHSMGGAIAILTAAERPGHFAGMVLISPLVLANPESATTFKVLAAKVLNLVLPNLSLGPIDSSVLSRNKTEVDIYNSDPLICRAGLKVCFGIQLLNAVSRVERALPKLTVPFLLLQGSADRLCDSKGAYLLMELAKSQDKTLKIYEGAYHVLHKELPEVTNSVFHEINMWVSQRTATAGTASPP
In short: (§1)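 Human recombinant MAGL (880 ng in Tris buffer, pH 7.2) incubated 60 min at room temperature with compound at 320 nM in the mixture, then diluted 40-fold in buffer. After 15 min, reaction started with 4-NPA 500 μM (stock added). Activity read at 405 nm after 30 min. Undiluted comparison run at 320 nM and 8 nM.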

[2] = target: T1, Monoglyceride lipase (Homo sapiens); experiment: Reversible inhibition of human recombinant MAGL using 4-nitrophenylacetate as substrate preincubated with compound for 60 mins followed by substrate addition and measured after 30 mins by microplate reader analysis; details: time 90.0 min
In short: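 Human recombinant MAGL (11 ng/well) in Tris pH 7.2 buffer with EDTA and BSA, preincubated with compound for 0, 30 or 60 min at room temperature. Reaction then started with 4-NPA 500 μM (solution added). Absorbance at 405 nm after 30 min. IC50 from triplicates of two independent experiments.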

Monoglyceride lipase = target: T2, Monoglyceride lipase (Homo sapiens, UniProt Q99685); experiment: Reversible inhibition of MAGL in human U-937 cells using 2-oleoylglycerol as substrate preincubated with compound for 30 mins followed by substrate addition and measured after 5 mins; assay type: cell-based
T2 sequence (Q99685 whole entry): T1 sequence (whole entry)
In short: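 Intact U937 cells co-incubated with compound for 30 min. Then 10 μM 2-oleoylglycerol plus 1.0 nM [3H]2-OG tracer added for a further 5 min at 37 °C. JZL-184 (1 μM) served as full-inhibition control. Two independent experiments in triplicate. IC50 given as mean (95% CI).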

[3] = target: T3, Lysophosphatidylserine lipase ABHD12 (Homo sapiens) (UniProt Q8N2K0); experiment: Inhibition of human ABHD12 transfected in HEK293 cells at 10 uM preincubated with compound for 30 mins followed by 2-OG addition and measured after 5 mins by liquid scintillation spectroscopy; assay type: cell-based; details: time 35.0 min
T3 sequence (whole entry): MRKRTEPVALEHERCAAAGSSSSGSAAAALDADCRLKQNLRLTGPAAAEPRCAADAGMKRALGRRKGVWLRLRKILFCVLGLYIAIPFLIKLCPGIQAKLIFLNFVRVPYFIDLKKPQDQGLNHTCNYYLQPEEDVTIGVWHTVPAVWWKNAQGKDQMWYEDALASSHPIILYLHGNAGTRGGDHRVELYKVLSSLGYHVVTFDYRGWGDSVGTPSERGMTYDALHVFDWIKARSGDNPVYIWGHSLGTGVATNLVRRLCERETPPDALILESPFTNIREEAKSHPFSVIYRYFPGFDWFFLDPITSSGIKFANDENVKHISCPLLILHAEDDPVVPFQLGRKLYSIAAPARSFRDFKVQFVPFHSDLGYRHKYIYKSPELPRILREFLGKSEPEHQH
In short: (§2)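 Homogenates (40 μg) of HEK293 cells stably transfected with hABHD6 or hABHD12. Compound 10 μM preincubated 30 min at 37 °C, 500 rpm, in Tris/EDTA buffer with 0.1% fatty acid-free BSA, pH 7.6. Controls: WWL70 10 μM or THL 20 μM; DMSO vehicle. 2-OG 10 μM added for 5 min at 37 °C. Stopped with ice-cold CHCl3:MeOH; aqueous phase counted. No-enzyme blanks used; non-transfected HEK293 hydrolysis subtracted.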

[4] = target: T4, Monoacylglycerol lipase ABHD6 (Homo sapiens) (UniProt Q9BV23); experiment: Inhibition of human ABHD6 transfected in HEK293 cells at 10 uM preincubated with compound for 30 mins followed by 2-OG addition and measured after 5 mins by liquid scintillation spectroscopy; assay type: cell-based; details: time 35.0 min; in short: as §2
T4 sequence (whole entry): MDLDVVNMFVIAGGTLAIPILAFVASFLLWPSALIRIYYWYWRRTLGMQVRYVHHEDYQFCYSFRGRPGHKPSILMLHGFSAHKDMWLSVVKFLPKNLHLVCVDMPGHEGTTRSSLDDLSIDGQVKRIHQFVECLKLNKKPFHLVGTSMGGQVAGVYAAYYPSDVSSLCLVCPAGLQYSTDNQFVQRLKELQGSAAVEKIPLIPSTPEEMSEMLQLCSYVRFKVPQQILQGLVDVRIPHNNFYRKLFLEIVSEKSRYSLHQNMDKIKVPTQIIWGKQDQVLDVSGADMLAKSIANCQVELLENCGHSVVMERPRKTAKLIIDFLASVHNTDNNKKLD

[5] = target: T1, Monoglyceride lipase (Homo sapiens); experiment: Reversible inhibition of human recombinant MAGL using 4-nitrophenylacetate as substrate at 8 nM incubated for 15 mins by microplate reader analysis; in short: as §1
[6] = target: Cannabinoid receptor 1 (Homo sapiens) (UniProt P21554); experiment: Displacement of [3H]CP55940 from human CB1 receptor at 10 uM incubated for 90 mins
In short: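 Membranes expressing hCB1 or hCB2 in 50 mM Tris-HCl buffer, pH 7.4, with 2.5 mM EDTA, 5 mM MgCl2 and 0.5% fatty acid-free BSA. Incubated with compound (10 μM screening) or vehicle plus 0.5 nM [3H]CP55,940 for 90 min at 30 °C. Non-specific binding defined with 10 μM […]. GF/B filtration, ice-cold buffer washes, radioactivity counted. Two independent experiments in triplicate.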

Cannabinoid receptor 1 (Homo sapiens), sequence (P21554 whole entry): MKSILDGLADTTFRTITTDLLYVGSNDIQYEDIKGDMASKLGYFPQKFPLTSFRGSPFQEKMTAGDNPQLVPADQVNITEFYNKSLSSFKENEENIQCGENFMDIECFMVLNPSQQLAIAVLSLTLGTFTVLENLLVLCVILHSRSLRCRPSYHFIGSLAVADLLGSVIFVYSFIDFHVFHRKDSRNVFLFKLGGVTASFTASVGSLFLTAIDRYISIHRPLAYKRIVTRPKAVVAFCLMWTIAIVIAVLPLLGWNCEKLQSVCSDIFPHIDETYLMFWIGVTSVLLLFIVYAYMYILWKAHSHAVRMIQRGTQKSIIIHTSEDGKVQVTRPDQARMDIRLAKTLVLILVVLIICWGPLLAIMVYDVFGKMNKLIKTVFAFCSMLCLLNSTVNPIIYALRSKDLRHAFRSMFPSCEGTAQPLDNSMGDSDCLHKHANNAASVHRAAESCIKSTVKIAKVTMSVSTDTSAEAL

Structure (SMILES)	inhibition [1]	inhibition [2]	IC50 (Monoglyceride lipase) [nM]	inhibition [3]	inhibition [4]	inhibition [5]	Activity [6]
O=C(c1cccc(O)c1)N1CCC(Cc2ccc(F)c(Sc3cc(C(F)(F)F)ccn3)c2)CC1	Active	Active	193	inactive	inactive	Active	inactive
O=C(c1cc(O)ccc1F)N1CCC(Cc2cccc(Sc3cc(C(F)(F)F)ccn3)c2)CC1	Active	Active	199	inactive	inactive	Active	inactive
O=C(c1cc(O)ccc1F)N1CCN(Cc2cccc(Sc3cc(C(F)(F)F)ccn3)c2)CC1	Active	Active	489	inactive	inactive	Active	inactive
O=C(c1cccc(O)c1)N1CCC(Cc2cccc(Sc3cc(C(F)(F)F)ccn3)c2)CC1	Active	Active	197	inactive	inactive	Active	inactive
